# Gli-Sufu antag = Gli-Sufu pathway antagonists, primary screen, luciferase luminescence, Sufu-KO-LIGHT cells, uHTS. Sufu-KO-LIGHT fibroblasts, Gli luciferase reporter luminescence. inhibition, % at 5 µM. hit rate 0.74% among 340,000;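 active = inhibition above about 55%, limit read from the data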;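 note: 0% = DMSO-treated cells and 100% = wells with medium but no cells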
# CHOP inhibitor = inhibitors of CHOP promoter induction, primary screen, cell-based, unfolded protein response, luciferase reporter. AID 2732, 2010. inhibition, % at 10 µM. CHO-K1 CHOP-promoter luciferase, tunicamycin-induced, 15-18 h. hit rate 3.8% among 220,000;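 active = compounds that reduced the stress-induced luciferase reporter signal by more than about 70% of percent inhibition, limit read from the data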;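 note: 0% = tunicamycin plus vehicle and 100% = wells without tunicamycin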
# Jurkat NFkB inh = inhibitors of induced NF-kB luciferase reporter, primary screen, TCR NF-kB activation inhibitor project, cell-based, luminescence, uHTS. Jurkat, PMA/ionomycin-induced NF-kB luciferase reporter. inhibition, % at 4 µM. AID 435003, 2010. hit rate 0.53% among 330,000; in the data active = inhibition above about 50%
# CHOP UPR activ = activators of apoptotic CHOP UPR arm, primary screen, cell-based, CHO-CHOP luciferase reporter, luminescence, uHTS; UPR activation; percent of tunicamycin response over DMSO baseline; activation, % at 10 µM; hit rate 0.34% among 330,000; AID 449763, 2010;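 active = at 10 µM dose, activation of 40% or more, normalized to positive control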;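 note: 100% = tunicamycin at 10 µg/mL and 0% = DMSO alone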
#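 Evaluation: % reporter activation, DMSO baseline versus tunicamycin full activation; System: CHO-CHOP luciferase reporter cell line; Input: 500 cells/well; Incubation: 6 h compound treatment, 37 °C; Measured by: Steady-Glo luciferase luminescence; Dosing: one dose, 10 µM in 0.5% DMSO; Buffer or medium: F12 medium, 10% FBS; Benchmarks: positive tunicamycin 10 µg/mL, negative DMSO alone.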
# 697 NFkB inh = inhibitors of PMA/ionomycin-induced NF-kB reporter, 697 cells, primary screen, B-cell NF-kB inhibitor project, cell-based, luminescence, uHTS; 697 B-cell NF-kB luciferase reporter, 16 h; inhibition, % at 4 µM; hit rate 0.33% among 330,000; AID 435022, 2010; in the data active = inhibition above about 35%
# XBP1 UPR activ = activators of adaptive XBP1 UPR arm, primary screen, cell-based, CHO-XBP1 luciferase reporter, luminescence, uHTS; IRE1-XBP1 UPR activation; percent of tunicamycin response, DMSO as zero; activation, % at 20 µM; hit rate 0.33% among 330,000; AID 463104, 2010;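 active = versus positive control, 20 µM dose yields 30% or more activation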;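 note: 100% = tunicamycin at 10 µg/mL and 0% = DMSO only wells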
#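 Assay system: CHO-XBP1 luciferase reporter cells; Schedule: 6 h treatment, 37 °C; Detection: glow luminescence from Steady-Glo reagent; Benchmarks: high control tunicamycin 10 µg/mL final, low control DMSO vehicle only.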
# CHOP UPR conf = activators of apoptotic CHOP UPR arm, confirmation, cell-based, CHO-CHOP luciferase reporter, single concentration; shares compounds with CHOP UPR activ; CHO-CHOP cells, CHOP-luciferase reporter luminescence; percent of tunicamycin response, DMSO as zero; activation, % at 10 µM; hit rate 64% among 1,000; AID 463112, 2010; in the data active = activation above about 33%;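 note: 0% = DMSO wells and 100% = tunicamycin 10 µg/mL wells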
# UPR XBP1 confirm = IRE1-XBP1 UPR arm activators, confirmation, cell-based, CHO-XBP1 luciferase reporter, luminescence, single concentration; shares compounds with XBP1 UPR activ; activation, % at 20 µM; hit rate 63% among 1,000;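 active = reporter signal at least 30% of the positive control's activation in two or more of four replicate wells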;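 note: plate controls were DMSO negative control for no effect and tunicamycin 10 µg/mL positive control for full effect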
# Gli antag conf = Gli-SUFU pathway antagonists, confirmation, single concentration, luciferase luminescence, Sufu-KO-LIGHT cells. Gli luciferase reporter. shares compounds with Gli-Sufu antag. inhibition, % at 5 µM. AID 602428, 2012. hit rate 40% among 2,500;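 active = mean inhibition at 5 µM reaching about 45%, limit read from the data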;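 note: plate controls were DMSO-treated cells for no effect and wells lacking cells for full effect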
# Gli cytotox = cytotoxicity in Sufu-KO-LIGHT cells, confirmation, cytotoxicity control for Gli-SUFU antagonist project, cell-based, ATP luminescence, single concentration; shares compounds with Gli-Sufu antag; cytotoxicity, % at 5 µM; hit rate 32% among 2,500;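 active = mean cytotoxicity at 5 µM above about 25%, limit read from the data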;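 note: cells exposed to compound overnight for roughly 16 to 18 hours; plate controls were DMSO wells with cells for no effect and medium without cells for full effect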
# Wnt3a cs = Wnt3a reporter signal inhibition, confirmation, counter-screen for Gli-SUFU antagonist project, Wnt-LIGHT cells, luminescence, single concentration. shares compounds with Gli-Sufu antag. hit rate 20% among 2,500. Wnt3a-driven luciferase reporter. inhibition, % at 6.25 µM;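 active = mean inhibition above about 25%, limit read from the data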
# The depositor's hits bear a star; nt = no result shown; ! = not confirmed by another sample. Sampled rows, rich in hits. Any-hit rate of the full collection: about 3.9%.
SMILES,Gli-Sufu antag,CHOP inhibitor,Jurkat NFkB inh,CHOP UPR activ,697 NFkB inh,XBP1 UPR activ,CHOP UPR conf,others
c1ccc2c(c1)-c1cccc3cccc-2c13,3,nt,-1,2,12,1,nt,
Cc1ccc(-n2c(O)c(/C=N/c3ncc(Br)cc3Br)c(=O)[nH]c2=O)cc1,5,74*,-36,3,1,31*,nt,UPR XBP1 confirm=52*
CCCCn1c(NC(=O)c2ccco2)c(C(=O)OCC)c2nc3ccccc3nc21,4,-51,5,47*,-16,40*,1,UPR XBP1 confirm=-1
CCCCCn1c(=O)c(C(=O)Nc2ncccc2C)c(O)c2ccccc21,24,nt,2,46*,-23,36*,24,
CCCN(CCC)CCc1c[nH]c2ccc(C(N)=O)cc12,nt,-8,nt,nt,nt,nt,nt,
COc1ccc(N2C(=O)/C(=C/C=C/c3ccccc3[N+](=O)[O-])C(=O)NC2=S)cc1,1,-143,18,355*,8,-7,90*,
COc1cccc(N2C(=O)/C(=C/c3ccc(C)o3)C(=O)NC2=S)c1,12,nt,-17,262*,-14,-1,0,
Clc1ccccc1C1=NCc2nncn2-c2sc(Br)cc21,-1,nt,3,-2,-10,0,nt,
O=c1[nH]c(=S)n(C2CC2)c(O)c1C=Nc1cccc(C(F)(F)F)c1,6,95*,16,46*,6,23,36*,
CN1C(=O)/C(=C/c2cccn2-c2ccc3ccccc3c2)C(=O)NC1=S,0,53,0,145*,-22,116*,151*,UPR XBP1 confirm=-6
CCN(CC)c1ccc(N=Cc2c(O)n(Cc3ccccc3)c(=O)[nH]c2=O)cc1,-6,96*!,-12,8,-34,31*,nt,UPR XBP1 confirm=35*!
Cc1nn(Cc2ccc(Cl)cc2Cl)c(Cl)c1C(=O)O,-6,7,4,-2,3,-2,nt,
CCn1c(O)c(N=Nc2cccc(S(=O)(=O)N3CCOCC3)c2)c(=O)n(CC)c1=S,1,13,-1,41*,6,-1,5,
CCOC(=O)C(NC(=O)CC)(Nc1ccc(C(O)(C(=O)OCC)C(F)(F)F)cc1C)C(F)(F)F (centres undefined),1,-34,0,-1,8,-3,nt,
COc1cc(/C=C/[N+](=O)[O-])ccc1O,17,63,4,189*,-2,-3,54*,
Cc1ccc(N)c(C(=O)c2ccccc2)c1,-3,-3,-9,0,14,-1,nt,
O=C1NC(=S)N(c2ccccc2)C(=O)/C1=C/c1ccco1,26,nt,-13,4,-63,-1,nt,
CC(C)c1ccc(N2C(=O)NC(=O)/C(=C\C=C\c3ccco3)C2=O)cc1,4,104*,5,250*,-20,-5,254*,
CCCCn1c(=O)c(C(=O)Nc2cccc(C)c2)c(O)c2ccccc21,-8,nt,7,2,-5,-4,nt,
CC1=CC2OC3CC4OC(=O)C=CC=CC(=O)OCCC(C)C(O)C(=O)OCC2(CC1O)C4(C)C31CO1 (centres undefined),88*,nt,nt,nt,nt,nt,nt,Gli antag conf=96*;Gli cytotox=82*;Wnt3a cs=104*
CSc1ncc(Cl)c(C(=O)O)n1,54,-4,9,-3,15,-3,nt,Gli antag conf=34;Gli cytotox=-4;Wnt3a cs=11
c1ccc(-c2ccc(-c3n(-c4ccccn4)c4ccccc4[n+]3-c3ccccn3)cc2)cc1,36,-11,nt,nt,nt,nt,nt,
CC1OC1P(=O)(O)O (centres undefined),nt,2,nt,nt,nt,nt,nt,
Cc1c(C(=O)c2cccc3ccccc23)c2cccc3c2n1[C@H](CN1CCOCC1)CO3,-4,-95,-11,58*,10,29,40*,
CC(C)N1C(=O)/C(=C/C=C/c2ccco2)C(=O)N(Cc2ccco2)C1=O,-19,16,8,45*,10,8,156*,
SMILES,Gli-Sufu antag,CHOP inhibitor,Jurkat NFkB inh,CHOP UPR activ,697 NFkB inh,XBP1 UPR activ,CHOP UPR conf,others
CCCCCn1c(N)c(C(=O)NCCN2CCOCC2)c2nc3ccccc3nc21,14,46,4,-1,9,4,nt,
COc1ccc(-n2c(/C=C/c3ccc(O)cc3)nc3ccccc3c2=O)cc1,-4,nt,2,1,4,-3,nt,
COC(=O)C1=C(c2c(C)noc2C)C[C@@H]2CC[C@H]1N2C(=O)NCc1ccc(F)cc1,-5,nt,17,1,2,-3,nt,
C=CCN1CC[C@]23c4c5ccc(O)c4O[C@@H]2/C(=N/N=C2\CC[C@@]4(O)C6Cc7ccc(O)c8c7[C@@]4(CCN6CC=C)[C@@H]2O8)CC[C@@]3(O)C1C5,nt,8,nt,nt,nt,nt,nt,
CCN1CCN(Cc2cccnc2)CC1,-30,nt,5,-1,16,-4,nt,
CCCCCn1c(N)c(C(=O)NCc2cccs2)c2nc3ccccc3nc21,8,68,7,-3,-13,2,nt,
CC[C@@H](O)C[C@H]1CCC[C@@]2(C[C@@H]3OC(=O)/C=C/[C@@](C)(O)[C@@H](O)[C@H](C)[C@@H](O)[C@H](OC4CCC(N(C)C)C(C)O4)[C@@H](O)[C@](C)(O)CCCCC/C=C/[C@@H]4CC(C)(C)O[C@@]4(O)C[C@H](O2)[C@H]3C)O1 (some centres undefined),89*,nt,nt,nt,nt,nt,nt,Gli antag conf=89*;Gli cytotox=20;Wnt3a cs=22
CCN1C(=O)NC(=O)/C(=C/c2cc(C)n(-c3sc(C)c(C)c3C#N)c2C)C1=O,0,5,3,2,2,2,nt,
CCN(CC)c1ccc(/C=C/[N+](=O)[O-])cc1,-2,-78,1,14,15,112*,nt,UPR XBP1 confirm=76*
CN(CCc1ccccc1)Cc1c[nH]c2ccccc12,14,nt,3,88*,-13,5,20,
